Most compounds without a hit are left out; they make up all but 4.8% or so of the library.
XBP1 UPR activ – activators of adaptive arm of unfolded protein response (XBP1). activation, % at 20 µM. CHO-XBP1 luciferase reporter, IRE1-XBP1 UPR activation, luminescence; percent of tunicamycin response, DMSO as zero. 0.33% of 330,000 active;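 active = versus positive control, 20 µM dose yields 30% or more activation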;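 note: 100% = tunicamycin at 10 µg/mL and 0% = DMSO only wells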
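Material: IRE1-XBP1 luciferase reporter CHO line / Quantity: one thousand reporter cells per well / Buffer or medium: F12 with 10% serum / Compound: 20 µM single concentration, DMSO 1% / Times: 6 h treatment, 37 °C / Detection: Steady-Glo luciferase glow luminescence, 10 min after reagent addition / Benchmarks: tunicamycin high, DMSO low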
UPR CHOP act – apoptotic UPR (CHOP) activation; CHO-CHOP luciferase reporter, luminescence; percent of tunicamycin response over DMSO baseline; activation, % at 10 µM; 0.34% of 330,000 active;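 active = at 10 µM dose, activation of 40% or more, normalized to positive control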;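 note: 100% = tunicamycin at 10 µg/mL and 0% = DMSO alone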
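measured by = luciferase luminescence | assay system = CHO-CHOP cells, stable luciferase reporter of PERK-eIF2a-CHOP signalling | amount = 500 reporter cells seeded per well | timing = 6 h compound exposure at 37 °C after overnight seeding | controls = positive tunicamycin 10 µg/mL, negative DMSO alone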
CSC inhib – blocks cancer stem cells; cancer stem cell-like cells viability, luminescence; inhibition, % at 7.5 µM; 1.1% of 300,000 active; AID 2717; in the data active = inhibition above about 75%; tested in HMLE shEcad cells
Beta apoptosis – blocks beta cell apoptosis; INS-1E cytokine-induced death, ATP luminescence, 48 h; percent of positive-control rescue, neutral wells zero; protection from apoptosis, % (test concentration not listed); 0.8% of 300,000 active; AID 435005;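 active = Every replicate reaches about 75%, or at least half do and their mean reaches it too, limit read from the data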;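 note: 0% = cytokine-treated negative control wells and 100% = positive control rescue; higher means more ATP so stronger rescue from cytokine killing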
SKKanGAS inh – inhibitors of SKKanGAS S. pyogenes growth in kanamycin (SK-promoter or general growth effect). BacTiter-Glo, 6 h. inhibition, % at 7.5 µM. 1.3% of 300,000 active. AID 1662;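 active = mean replicate score, as percent of positive control median, at least 50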;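 note: strain carries kanamycin resistance gene driven by streptokinase promoter and grows in 40 µg/ml kanamycin; loss of luminescence reflects streptokinase promoter inhibition or plain growth inhibition; 0% = median of DMSO wells and 100% = positive control at its reference dose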
Mdm2-MdmX inh – human Mdm2/MdmX binding inhibition; O15151+Q00987; SaOS-2 split-luciferase Mdm2/MdmX complementation, luminescence; inhibition, % at 8 µM; 3% of 330,000 active;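 active = inhibition of at least 50% at 8 µM in the primary screen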
Target sequence (O15151 whole entry, looked up): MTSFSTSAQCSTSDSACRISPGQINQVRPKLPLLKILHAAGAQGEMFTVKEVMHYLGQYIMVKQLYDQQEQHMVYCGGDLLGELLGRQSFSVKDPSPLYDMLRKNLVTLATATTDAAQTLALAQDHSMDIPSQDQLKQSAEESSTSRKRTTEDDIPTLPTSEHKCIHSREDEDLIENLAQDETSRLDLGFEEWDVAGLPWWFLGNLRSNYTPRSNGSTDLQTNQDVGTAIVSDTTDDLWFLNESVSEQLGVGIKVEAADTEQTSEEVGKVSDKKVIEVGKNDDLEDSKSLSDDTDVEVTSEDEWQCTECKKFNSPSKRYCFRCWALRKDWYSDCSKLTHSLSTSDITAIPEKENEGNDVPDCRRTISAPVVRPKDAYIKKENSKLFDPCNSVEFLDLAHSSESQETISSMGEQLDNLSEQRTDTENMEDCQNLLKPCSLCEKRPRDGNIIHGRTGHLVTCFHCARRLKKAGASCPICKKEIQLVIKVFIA
Target sequence (Q00987 whole entry, looked up): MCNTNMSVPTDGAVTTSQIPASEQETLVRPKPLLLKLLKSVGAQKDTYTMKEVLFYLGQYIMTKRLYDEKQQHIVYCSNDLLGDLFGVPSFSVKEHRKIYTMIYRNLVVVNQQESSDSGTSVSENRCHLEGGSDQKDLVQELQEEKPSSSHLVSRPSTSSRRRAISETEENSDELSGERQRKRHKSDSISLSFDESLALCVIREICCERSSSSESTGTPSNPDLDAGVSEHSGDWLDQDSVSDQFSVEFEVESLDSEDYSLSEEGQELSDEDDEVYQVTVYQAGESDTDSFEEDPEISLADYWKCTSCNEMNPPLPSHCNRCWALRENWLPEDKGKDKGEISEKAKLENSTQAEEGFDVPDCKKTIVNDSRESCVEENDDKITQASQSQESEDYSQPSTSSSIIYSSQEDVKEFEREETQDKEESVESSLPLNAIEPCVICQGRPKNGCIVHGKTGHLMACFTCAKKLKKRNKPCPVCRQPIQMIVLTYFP
Mdm2 MdmX conf – human Mdm2/MdmX binding inhibition, confirmed. 55% of 10,000 active. luminescent assay. inhibition, % at 8 µM. shares compounds with Mdm2-MdmX inh; in the data active = inhibition above about 40%
Full FLuc ctr – counter-screen for Mdm2/MdmX inhibitors: full-length luciferase; inhibition, % at 8 µM; shares compounds with Mdm2-MdmX inh; 77% of 6,200 active; SaOS-2 full-length luciferase counterscreen, luminescence;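 active = mean inhibition at 8 µM reaching about 37%, which flags the compound as non-specific, limit read from the data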;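 note: p53-null SaOS-2 cells with luciferase driven by a doxycycline-inducible promoter; compound on cells about two nights before reading with doxycycline added after day one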
The depositor's hits bear a star.

Results for CCOc1ccc(C)cc1S(=O)(=O)n1cnc2ccccc21 ?
XBP1 UPR activ: -2.9; UPR CHOP act: -0.9; CSC inhib: 59.3; SKKanGAS inh: 10.9; Mdm2-MdmX inh: 51.6*; Mdm2 MdmX conf: 60.7*; Full FLuc ctr: 44.7*

How did CC(C)(O)C#Cc1ccc([C@@H]2C[C@H]3CN(c4ccccc4)C(=O)[C@]34CCCN24)s1 do in these assays?
XBP1 UPR activ: -2.5; UPR CHOP act: -2.1; CSC inhib: 40.8; Beta apoptosis: 33.0; SKKanGAS inh: 1.8; Mdm2-MdmX inh: 63.6*; Mdm2 MdmX conf: 41.4*; Full FLuc ctr: 60.0*

What do the screens show for `CCn1c2ccccc2c2cnc(N=CN(C)C)c(C#N)c21`?
XBP1 UPR activ: -0.1; UPR CHOP act: 1.4; CSC inhib: -6.8; Beta apoptosis: -17.3; SKKanGAS inh: -0.8; Mdm2-MdmX inh: 75.6*; Mdm2 MdmX conf: 87.2*; Full FLuc ctr: 20.0

Results for CC1=C([N+](=O)[O-])C(c2ccccc2)NC(=O)N1 (stereo unspecified) ?
XBP1 UPR activ: -0.3; UPR CHOP act: 0.8; CSC inhib: -12.8; SKKanGAS inh: 1.1; Mdm2-MdmX inh: 16.6

Results for O=c1[nH]c(N/N=C\c2ccc3c(c2)OCO3)nc2ccccc12 ?
XBP1 UPR activ: 2.5; UPR CHOP act: 3.3; CSC inhib: -6.3; Beta apoptosis: -0.9; SKKanGAS inh: -1.9; Mdm2-MdmX inh: -69.0

Results for COc1ccc(-c2nc(NC(=O)c3ccc(OCC(=O)Nc4ccc(F)cc4)c(OC)c3)sc2C)cc1 ?
XBP1 UPR activ: 3.9; UPR CHOP act: 16.3; CSC inhib: 10.4; Beta apoptosis: -4.3; SKKanGAS inh: 14.3; Mdm2-MdmX inh: 60.8*; Mdm2 MdmX conf: 45.6*; Full FLuc ctr: 58.1*

What do the screens show for `Cc1cc(=O)oc2cc(NC(=O)c3ccccc3Cl)ccc12`?
XBP1 UPR activ: 1.9; UPR CHOP act: 5.8; CSC inhib: 16.0; Beta apoptosis: 5.5; SKKanGAS inh: -3.2; Mdm2-MdmX inh: -75.0

How did CC(C)c1ccc(OCC(=O)NNC(=S)NC(=O)c2ccco2)c(Br)c1 do in these assays?
XBP1 UPR activ: -2.3; UPR CHOP act: -0.2; CSC inhib: -0.9; Beta apoptosis: 10.6; SKKanGAS inh: 116.7*; Mdm2-MdmX inh: 50.4*; Mdm2 MdmX conf: 42.8*; Full FLuc ctr: 71.1*

What do the screens show for `Cc1cnn(-c2cc(N/N=C/c3ccccc3F)ncn2)c1`?
XBP1 UPR activ: 5.7; UPR CHOP act: 6.0; CSC inhib: -6.7; Beta apoptosis: -3.1; SKKanGAS inh: -8.5; Mdm2-MdmX inh: 64.2*; Mdm2 MdmX conf: 24.4

Results for Clc1ccccc1-c1nnc2sc(-c3ccc4c(c3)OCO4)nn12 ?
XBP1 UPR activ: 3.5; UPR CHOP act: 1.8; CSC inhib: 53.8; Beta apoptosis: 2.8; SKKanGAS inh: 19.5; Mdm2-MdmX inh: 65.4*; Mdm2 MdmX conf: 39.8; Full FLuc ctr: 83.1*

What do the screens show for `COc1cccc(-c2c(-c3cc(OC)cc(OC)c3)n(C)c3ccc(-c4cnc(OC)nc4)cc23)c1`?
XBP1 UPR activ: -0.9; UPR CHOP act: 0.9; CSC inhib: 38.3; Beta apoptosis: -1.5; Mdm2-MdmX inh: 20.2

How did CCOC(=O)c1ccc(N=c2sc(C(=O)OC)cc(=O)n2-c2ccc(C(=O)OCC)cc2)cc1 do in these assays?
XBP1 UPR activ: 2.8; UPR CHOP act: 7.0; CSC inhib: 68.9; Beta apoptosis: 23.8; SKKanGAS inh: 1.5; Mdm2-MdmX inh: 82.9*; Mdm2 MdmX conf: -6.5

Results for COc1ccc(C(=O)Nn2c(SCC(=O)N3CCC(C)CC3)nc3ccccc3c2=O)cc1 ?
XBP1 UPR activ: -4.8; UPR CHOP act: -7.2; CSC inhib: 10.7; Beta apoptosis: 15.8; SKKanGAS inh: 14.1; Mdm2-MdmX inh: 58.7*; Mdm2 MdmX conf: 48.0*; Full FLuc ctr: 141.8*

Results for COc1ccc2c(c1)C(=O)C(=O)N2CC1COc2ccccc2O1 (stereo unspecified) ?
XBP1 UPR activ: 14.9; UPR CHOP act: 1.4; CSC inhib: 22.8; Beta apoptosis: -1.8; SKKanGAS inh: 0.3; Mdm2-MdmX inh: 54.2*; Mdm2 MdmX conf: 24.9

What do the screens show for `CCN1CCN(C(=O)CSc2cc(=O)n(CC)c3ccccc23)CC1`?
XBP1 UPR activ: -0.1; UPR CHOP act: 2.5; CSC inhib: -6.1; Beta apoptosis: -1.6; SKKanGAS inh: -5.9; Mdm2-MdmX inh: 52.5*; Mdm2 MdmX conf: 40.7*; Full FLuc ctr: 76.2*

Results for CC1CCN(CC(CS(=O)(=O)c2ccc([N+](=O)[O-])cc2)N2CCC(C)CC2)CC1 (stereo unspecified) ?
XBP1 UPR activ: -4.6; UPR CHOP act: 33.6; CSC inhib: inconclusive; Beta apoptosis: -31.1; SKKanGAS inh: 8.2; Mdm2-MdmX inh: 99.8*; Mdm2 MdmX conf: 99.5*; Full FLuc ctr: 50.5*

How did COc1ccc(-c2sc3cc(OC)c(OC)cc3c2C#CCO)cc1 do in these assays?
XBP1 UPR activ: 3.3; UPR CHOP act: 5.1; Mdm2-MdmX inh: 31.7

Results for COc1ccc(Cl)cc1S(=O)(=O)Nc1ccc2c(c1)n(C)c(=O)n2C ?
XBP1 UPR activ: -8.4; UPR CHOP act: 0.6; CSC inhib: 3.9; Beta apoptosis: 1.4; SKKanGAS inh: 0.6; Mdm2-MdmX inh: 49.1

How did COc1nc(-c2cccc([N+](=O)[O-])c2)nc2ccccc12 do in these assays?
XBP1 UPR activ: 2.0; UPR CHOP act: 3.1; CSC inhib: 5.0; Beta apoptosis: 8.9; SKKanGAS inh: -1.4; Mdm2-MdmX inh: 18.4

How did Cc1ccc(NC(=O)c2ccco2)c(NC(=O)c2ccc(Cl)cc2)c1 do in these assays?
XBP1 UPR activ: -4.4; UPR CHOP act: -0.7; CSC inhib: 5.4; Beta apoptosis: -1.1; SKKanGAS inh: -2.6; Mdm2-MdmX inh: 8.2

How did COc1ccc(C2CN=NC23CCCc2ccccc2C3=O)cc1 (stereo unspecified) do in these assays?
XBP1 UPR activ: -4.0; UPR CHOP act: 0.5; CSC inhib: 15.3; Beta apoptosis: -2.0; SKKanGAS inh: 4.2; Mdm2-MdmX inh: 14.7

How did COc1cc(-c2nc(C(=O)NC3CCN(Cc4ccccc4)CC3)cc3c2[nH]c2ccccc23)cc(OC)c1OC do in these assays?
XBP1 UPR activ: -0.1; UPR CHOP act: 5.6; CSC inhib: -6.5; Beta apoptosis: 36.1; SKKanGAS inh: 34.5; Mdm2-MdmX inh: 79.1*; Mdm2 MdmX conf: 55.7*; Full FLuc ctr: 50.1*

Assay outcomes from PubChem BioAssay.
